Data published in ChEMBL document CHEMBL2321719, “Discovery of novel α₁-adrenoceptor ligands based on the antipsychotic sertindole suitable for labeling as PET ligands” (Bioorg Med Chem, 2013).

What was measured:
[1] = Ratio of drug level in brain to plasma in rat at 1 hr; type: ADME, cell-free; details: brain and plasma, read-out: BPR
[2] = Efflux ratio of apparent permeability from basolateral to apical side over apical to basolateral side in human Caco2 cells at 1 to 20 uM; type: ADME, cell-based; details: Caco-2
How it was run: (§1)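 Caco-2 monolayers were grown on permeable filters for 21–28 days. A 2 mM DMSO stock was diluted in Hanks-Hepes buffer, pH 7.4, and added to the apical (A–B) or basolateral (B–A) side. The receiver side was sampled over 240 min and topped up with fresh buffer, then analysed by LC–MS/MS. […] Efflux ratio = Papp(B–A)/Papp(A–B).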

[3] = Ratio of drug level in brain to plasma at steady state in rat at 1000 ng/g after 5 hrs; type: ADME, cell-free; details: brain and plasma, read-out: BPR
How it was run: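 Steady-state rat brain/plasma ratio was estimated from equilibrium-dialysis free fractions (spike 1000 ng/g, 5 h, 37 °C, LC–MS/MS) as fu,plasma/fu,brain. This assumes passive distribution, with equal unbound concentrations in brain and plasma.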

[4] = Apparent permeability across apical to basolateral side in human Caco2 cells at 1 to 20 uM by LC-MS/MS analysis; type: ADME, cell-based; details: Caco-2; how it was run: as §1
[5] = Unbound fraction in rat plasma at 1000 ng/g after 5 hrs by equilibrium dialysis method; type: ADME, cell-free
How it was run: (§2)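 Free fraction was measured by 96-well equilibrium dialysis through 3 kDa membranes. Plasma was diluted 1:1 with PBS; rat brain was sonicated on ice to 1:2 brain:PBS. Matrices were spiked at 1000 ng/g (n = 6) and dialysed against PBS for 5 h at 37 °C. Samples were read by LC–MS/MS, and fu was calculated per Kalvass–Maurer with correction for brain dilution.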

[6] = Unbound fraction in rat brain at 1000 ng/g after 5 hrs by equilibrium dialysis method; type: ADME, tissue-based; how it was run: as §2
[7] = molecular target: T1, Alpha-1A adrenergic receptor (Bos taurus, UniProt P18130); assay: Displacement of [3H]prazosine from bovine alpha1A adrenoceptor expressed in BHK cells after 20 mins by scintillation counting analysis; type: cell-based
T1 sequence (P18130 whole entry): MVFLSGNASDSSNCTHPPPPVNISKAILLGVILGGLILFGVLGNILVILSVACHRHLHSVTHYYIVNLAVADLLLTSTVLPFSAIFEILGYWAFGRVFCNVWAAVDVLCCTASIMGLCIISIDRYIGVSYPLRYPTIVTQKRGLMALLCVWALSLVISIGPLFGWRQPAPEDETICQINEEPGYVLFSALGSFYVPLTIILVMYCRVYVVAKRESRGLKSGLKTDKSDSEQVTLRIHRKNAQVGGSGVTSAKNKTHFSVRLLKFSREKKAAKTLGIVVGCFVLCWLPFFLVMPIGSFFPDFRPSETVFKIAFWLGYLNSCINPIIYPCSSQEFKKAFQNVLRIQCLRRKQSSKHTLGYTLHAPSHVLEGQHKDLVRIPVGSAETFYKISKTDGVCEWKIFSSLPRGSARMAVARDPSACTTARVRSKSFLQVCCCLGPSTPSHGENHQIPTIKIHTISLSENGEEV

[8] = Selectivity ratio of Ki for human dopamine D2 receptor to Ki for bovine alpha1A adrenoceptor
How it was run: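 D2: human receptor in CHO membranes, 0.1 nM [3H]spiperone, 50 mM Tris pH 7.4, nonspecific binding with haloperidol, 30 min at 37 °C. Both used GF/B filtration, ≥2 ten-point curves and Cheng–Prusoff.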

D(2) dopamine receptor = D(2) dopamine receptor (Homo sapiens, UniProt P14416); assay: Displacement of [3H]spiperone from human dopamine D2 receptor expressed in CHO cells after 30 mins by scintillation counting analysis; type: cell-based
[9] = Unbound fraction in human plasma at 1000 ng/g after 5 hrs by equilibrium dialysis method; type: ADME, cell-free; how it was run: as §2
[10] = Apparent permeability across apical to basolateral side in human Caco2 cells at 20 uM by LC-MS/MS analysis; type: ADME, cell-based; details: Caco-2; how it was run: as §1
[11] = Unbound fraction in rhesus monkey plasma at 1000 ng/g after 5 hrs by equilibrium dialysis method; type: ADME, cell-free, Macaca mulatta; how it was run: as §2
[12] = molecular target: 5-hydroxytryptamine receptor 6 (Homo sapiens, UniProt P50406); assay: Displacement of [3H]LSD from human 5-HT6 receptor expressed in human HeLa cells after 60 mins by scintillation counting analysis; type: cell-based
How it was run: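 HeLa cells expressing human 5-HT6 were homogenised in 50 mM Tris, pH 7.4. Binding used 50 mM Tris, pH 7.7, and 1 nM [3H]LSD, with nonspecific binding taken with an indolylpiperidine 5-HT6 ligand. Incubation was 60 min at 22 °C, followed by GF/B filtration and scintillation counting. Ki came from ≥2 ten-point curves, via Cheng–Prusoff.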

[13] = Unbound fraction in cynomolgus monkey plasma at 1000 ng/g after 5 hrs by equilibrium dialysis method; type: ADME, cell-free, Macaca fascicularis; how it was run: as §2
[14] = molecular target: 5-hydroxytryptamine receptor 1B (Homo sapiens, UniProt P28222); assay: Displacement of [3H]CT from human 5-HT1B receptor expressed in human HeLa cells after 60 mins by scintillation counting analysis; type: cell-based
How it was run: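 Membranes from HeLa cells expressing human 5-HT1B were prepared in ice-cold 50 mM Tris, pH 7.4. The assay ran in 50 mM Tris, pH 7.7, with 0.8 mg/mL WGA SPA beads and 1.5 nM [3H]CT, for 60 min at room temperature, read by scintillation counting. Nonspecific binding was taken with 5-HT creatinine sulphate. Ki came from ≥2 ten-point curves spanning 4 decades, via Cheng–Prusoff.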

[15] = molecular target: 5-hydroxytryptamine receptor 2A (Homo sapiens, UniProt P28223); assay: Binding affinity to 5-HT2A receptor (unknown origin) by radioligand displacement assay
How it was run: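 This external human 5-HT2A binding assay (Cerep) tested compounds at two concentrations, one of them 100 nM. Ki was derived from a single run, so the error is unknown.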

[16] = molecular target: T2, Alpha-1B adrenergic receptor (Mesocricetus auratus, UniProt P18841); assay: Displacement of [3H]prazosine from hamster alpha1B adrenoceptor expressed in Rat1 cells after 20 mins by scintillation counting analysis; type: cell-based
T2 sequence (P18841 whole entry): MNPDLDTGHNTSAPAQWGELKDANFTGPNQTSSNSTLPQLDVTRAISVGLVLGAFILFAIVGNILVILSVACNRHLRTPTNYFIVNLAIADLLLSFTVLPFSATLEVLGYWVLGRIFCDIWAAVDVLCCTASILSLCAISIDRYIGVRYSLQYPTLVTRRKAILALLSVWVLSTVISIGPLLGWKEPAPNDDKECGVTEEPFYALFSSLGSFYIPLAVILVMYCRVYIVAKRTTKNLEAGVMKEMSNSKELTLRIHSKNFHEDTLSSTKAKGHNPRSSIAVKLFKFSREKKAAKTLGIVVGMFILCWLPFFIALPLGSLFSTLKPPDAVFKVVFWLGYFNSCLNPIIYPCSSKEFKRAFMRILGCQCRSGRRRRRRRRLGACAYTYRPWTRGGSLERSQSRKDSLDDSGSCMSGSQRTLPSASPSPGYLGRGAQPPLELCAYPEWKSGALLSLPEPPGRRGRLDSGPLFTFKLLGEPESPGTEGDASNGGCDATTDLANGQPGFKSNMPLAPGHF

[17] = Efflux ratio of apparent permeability from basolateral to apical side over apical to basolateral side in human Caco2 cells at 20 uM; type: ADME, cell-based; details: Caco-2
How it was run: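 Caco-2 monolayers grown 21–28 days on permeable filters; 2 mM DMSO stock diluted in Hanks-Hepes buffer, pH 7.4, and added to the apical (A–B) or basolateral (B–A) chamber. The opposite chamber was sampled over 240 min, with buffer replaced, and analysed by LC–MS/MS. Papp = dQ/dt × 1/(A × C0), with area 1.1 cm²; ratio = Papp(B–A)/Papp(A–B); N = 2.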

[18] = molecular target: T3, Alpha-1D adrenergic receptor (Rattus norvegicus, UniProt P23944); assay: Displacement of [3H]prazosine from rat alpha1D adrenoceptor expressed in CHO cells after 20 mins by scintillation counting analysis; type: cell-based
T3 sequence (P23944 whole entry): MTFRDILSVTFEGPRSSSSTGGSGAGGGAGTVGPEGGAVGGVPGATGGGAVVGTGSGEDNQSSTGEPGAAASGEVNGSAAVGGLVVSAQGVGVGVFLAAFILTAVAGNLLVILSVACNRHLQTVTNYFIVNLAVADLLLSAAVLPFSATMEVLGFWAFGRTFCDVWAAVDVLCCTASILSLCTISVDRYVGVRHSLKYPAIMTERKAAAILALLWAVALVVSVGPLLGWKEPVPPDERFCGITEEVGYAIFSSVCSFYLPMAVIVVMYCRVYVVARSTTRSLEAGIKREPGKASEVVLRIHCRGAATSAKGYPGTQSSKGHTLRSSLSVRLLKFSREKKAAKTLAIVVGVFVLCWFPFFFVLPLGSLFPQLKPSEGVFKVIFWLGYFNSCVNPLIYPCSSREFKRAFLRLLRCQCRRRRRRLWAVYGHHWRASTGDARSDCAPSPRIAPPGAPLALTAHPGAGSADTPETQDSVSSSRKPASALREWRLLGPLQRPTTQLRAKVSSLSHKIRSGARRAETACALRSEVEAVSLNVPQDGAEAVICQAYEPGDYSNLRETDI

Sequence of D(2) dopamine receptor (P14416 whole entry): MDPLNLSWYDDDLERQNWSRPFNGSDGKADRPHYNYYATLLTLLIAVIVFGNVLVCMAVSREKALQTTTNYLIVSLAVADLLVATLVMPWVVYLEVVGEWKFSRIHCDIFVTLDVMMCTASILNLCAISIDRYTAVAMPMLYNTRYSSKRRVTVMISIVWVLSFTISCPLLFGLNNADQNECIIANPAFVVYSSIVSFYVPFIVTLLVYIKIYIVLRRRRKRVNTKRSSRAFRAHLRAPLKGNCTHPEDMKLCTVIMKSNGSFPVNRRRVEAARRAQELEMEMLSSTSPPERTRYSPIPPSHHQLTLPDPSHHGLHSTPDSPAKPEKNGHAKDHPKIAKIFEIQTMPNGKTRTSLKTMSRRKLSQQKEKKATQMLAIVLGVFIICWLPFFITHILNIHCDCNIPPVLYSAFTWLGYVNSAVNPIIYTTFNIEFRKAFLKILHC
Sequence of 5-hydroxytryptamine receptor 1B (P28222 whole entry): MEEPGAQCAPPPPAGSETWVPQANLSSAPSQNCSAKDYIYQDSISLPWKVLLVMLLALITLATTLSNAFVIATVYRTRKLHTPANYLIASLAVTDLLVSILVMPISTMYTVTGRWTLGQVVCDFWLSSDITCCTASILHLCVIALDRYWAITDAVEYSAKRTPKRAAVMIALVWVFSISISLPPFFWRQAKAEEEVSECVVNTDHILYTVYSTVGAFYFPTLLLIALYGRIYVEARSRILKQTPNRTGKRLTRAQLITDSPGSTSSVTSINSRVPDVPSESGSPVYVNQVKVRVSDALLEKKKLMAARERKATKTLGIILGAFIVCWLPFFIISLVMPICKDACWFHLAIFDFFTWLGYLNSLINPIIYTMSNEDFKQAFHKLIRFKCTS
Sequence of 5-hydroxytryptamine receptor 2A (P28223 whole entry): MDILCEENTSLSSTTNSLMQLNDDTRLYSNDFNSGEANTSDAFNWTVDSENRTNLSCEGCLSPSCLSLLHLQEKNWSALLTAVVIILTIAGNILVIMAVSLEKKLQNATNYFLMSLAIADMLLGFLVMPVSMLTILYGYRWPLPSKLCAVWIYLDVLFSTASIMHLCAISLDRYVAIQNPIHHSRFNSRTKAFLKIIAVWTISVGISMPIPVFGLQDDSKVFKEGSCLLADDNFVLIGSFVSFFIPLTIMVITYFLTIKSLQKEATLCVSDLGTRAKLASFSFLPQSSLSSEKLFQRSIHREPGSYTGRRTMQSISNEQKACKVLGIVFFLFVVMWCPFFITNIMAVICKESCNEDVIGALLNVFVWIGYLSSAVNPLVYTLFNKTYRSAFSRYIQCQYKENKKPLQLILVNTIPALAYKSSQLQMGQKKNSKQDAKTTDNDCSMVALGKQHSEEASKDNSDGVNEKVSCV
Sequence of 5-hydroxytryptamine receptor 6 (P50406 whole entry): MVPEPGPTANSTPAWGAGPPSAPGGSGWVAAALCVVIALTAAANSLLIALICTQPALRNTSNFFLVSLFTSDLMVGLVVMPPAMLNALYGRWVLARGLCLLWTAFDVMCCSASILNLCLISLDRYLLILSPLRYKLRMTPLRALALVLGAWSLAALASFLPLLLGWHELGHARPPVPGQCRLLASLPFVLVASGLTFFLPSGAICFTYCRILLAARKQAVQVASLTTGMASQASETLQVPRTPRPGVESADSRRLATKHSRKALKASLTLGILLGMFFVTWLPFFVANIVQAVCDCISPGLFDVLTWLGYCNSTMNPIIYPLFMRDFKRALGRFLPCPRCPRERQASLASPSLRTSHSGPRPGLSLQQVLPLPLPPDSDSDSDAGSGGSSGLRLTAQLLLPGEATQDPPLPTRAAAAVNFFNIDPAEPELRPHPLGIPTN

Structure (SMILES)	Kp at 5 h, 1000 ng/g [3]	fraction unbound at 5 h, 1000 ng/g [5]	fraction unbound at 5 h, 1000 ng/g [6]	Ki [7] [µM]	Ratio Ki [8]	Ki (D(2) dopamine receptor) [µM]	further results
COc1ccccc1N1CCN(CCN(C(=O)C2CCCCC2)c2ccccn2)CC1 [WAY-100,635]	1.2	0.1	0.084	–	–	–	Kp at 1 h [1]: 1.7; efflux ratio at up to 20 µM [2]: 0.9; Papp A→B at up to 20 µM [4]: 38 ×10⁻⁶ cm/s
CN1CCC(c2cn(-c3ccc(F)cc3)c3ccc(-c4nnn(C)n4)cc23)CC1	–	–	–	0.00028	246	0.069	–
Cn1nnc(-c2ccc3c(c2)c(C2CCN(CCN4CCNC4=O)CC2)cn3-c2ccc(F)cc2)n1	6.3	0.022	0.0035	–	–	–	Kp at 1 h [1]: 0.26; Papp A→B at up to 20 µM [4]: 12 ×10⁻⁶ cm/s
CN1CCC(c2cn(-c3ccncc3)c3ccc(-c4ccncc4)cc23)CC1	–	–	–	0.024	11	0.26	–
CN1CCC(c2cn(-c3ccncc3)c3ccc(-c4cccnc4)cc23)CC1	–	–	–	0.022	50	1.1	–
Cn1cc(-c2ccc3c(c2)c(C2CCN(CCN4CCNC4=O)CC2)cn3-c2ccc(F)cc2)nn1	8.9	0.072	0.0081	–	–	–	Kp at 1 h [1]: > 0.05; Papp A→B at up to 20 µM [4]: 5 ×10⁻⁶ cm/s
CN1CCC(c2cn(-c3ccncc3)c3ccc(-c4cncnc4)cc23)CC1	–	–	–	0.019	44	0.83	–
CN1CCC(c2cn(-c3ccncc3)c3ccc(-c4ccnn4C)cc23)CC1	–	–	–	0.019	46	0.88	–
CN1CCC(c2cn(-c3ccc(F)cc3)c3ccc(-c4ccnn4C)cc23)CC1	–	–	–	0.00032	47	0.015	–
CN1CCC(c2cn(-c3ccc(F)cc3)c3ccc(-c4cccnc4)cc23)CC1	–	–	–	0.0023	33	0.076	–
CN1CCC(c2cn(-c3ccncc3)c3ccc(-c4cnn(C)c4)cc23)CC1	–	–	–	0.038	168	6.4	–
CCN1CCC[C@H]1CNC(=O)c1c(O)c(Cl)cc(Cl)c1OC [RACLOPRIDE]	3.4	0.27	0.08	–	–	–	Kp at 1 h [1]: 6.4; efflux ratio at up to 20 µM [2]: 0.5; Papp A→B at up to 20 µM [4]: 66 ×10⁻⁶ cm/s
CN1CCC(c2cn(-c3ccc(F)cc3)c3ccc(-c4ccn(C)n4)cc23)CC1	–	–	–	0.00054	296	0.16	–
CN1CCC(c2cn(-c3ccc(F)cc3)c3ccc(-c4cncnc4)cc23)CC1	35	0.088	0.0025	–	–	–	fraction unbound at 5 h, 1000 ng/g [9]: 0.096; Papp A→B at 20 µM [10]: 13 ×10⁻⁶ cm/s; fraction unbound at 5 h, 1000 ng/g [11]: 0.13; Ki [12]: 0.016 µM; fraction unbound at 5 h, 1000 ng/g [13]: 0.1; Ki [14]: 0.013 µM
CN1CCC(c2cn(-c3ccc(F)cc3)c3ccc(-c4ccncc4)cc23)CC1	–	–	–	0.01	3	0.027	–
CN1CCC(c2cn(-c3ccc(F)cc3)c3ccc(-c4cnn(C)c4)cc23)CC1	–	–	–	0.0027	56	0.15	–
CN1CCC(c2cn(-c3ccc(F)cc3)c3ccc(-c4ncn(C)n4)cc23)CC1	37	0.074	0.002	0.00016	1380	0.22	Ki [15]: 0.089 µM; Ki [16]: 0.0064 µM; efflux ratio at 20 µM [17]: 0.7; fraction unbound at 5 h, 1000 ng/g [9]: 0.17; Papp A→B at 20 µM [10]: 18 ×10⁻⁶ cm/s; fraction unbound at 5 h, 1000 ng/g [11]: 0.18; Ki [18]: 0.015 µM; fraction unbound at 5 h, 1000 ng/g [13]: 0.16
